High-throughput results as filed in PubChem.
HNF4A DNA FP: change in binding of human HNF4 alpha to DNA; P41235; HNF4a-FITC DNA binding, fluorescence polarization, 1 h; activity change, % at 10 µM; 360,000 tested, 0.3% active; AID 1224865; in the data active means activity change above about 30%, passing the limit was not always enough
IDE cell inh: cellular human IDE inhibition; P14735; HEK cells, FAbetaB cleavage, fluorescence polarization; inhibition, % at 5.59 µM; 320,000 tested, 0.41% active; AID 434962;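 active means percent inhibition above the average of all tested compounds plus 3 SD, set per screening campaign, cut at about 16% in these data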;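 further: IDE supplied by intact live HEK cells; FP after avidin binding of uncleaved biotin substrate so inhibition keeps polarization high; 0% = DMSO wells and 100% = 60 µM reference IDE inhibitor Ii1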
Target sequence (P14735 whole entry, looked up): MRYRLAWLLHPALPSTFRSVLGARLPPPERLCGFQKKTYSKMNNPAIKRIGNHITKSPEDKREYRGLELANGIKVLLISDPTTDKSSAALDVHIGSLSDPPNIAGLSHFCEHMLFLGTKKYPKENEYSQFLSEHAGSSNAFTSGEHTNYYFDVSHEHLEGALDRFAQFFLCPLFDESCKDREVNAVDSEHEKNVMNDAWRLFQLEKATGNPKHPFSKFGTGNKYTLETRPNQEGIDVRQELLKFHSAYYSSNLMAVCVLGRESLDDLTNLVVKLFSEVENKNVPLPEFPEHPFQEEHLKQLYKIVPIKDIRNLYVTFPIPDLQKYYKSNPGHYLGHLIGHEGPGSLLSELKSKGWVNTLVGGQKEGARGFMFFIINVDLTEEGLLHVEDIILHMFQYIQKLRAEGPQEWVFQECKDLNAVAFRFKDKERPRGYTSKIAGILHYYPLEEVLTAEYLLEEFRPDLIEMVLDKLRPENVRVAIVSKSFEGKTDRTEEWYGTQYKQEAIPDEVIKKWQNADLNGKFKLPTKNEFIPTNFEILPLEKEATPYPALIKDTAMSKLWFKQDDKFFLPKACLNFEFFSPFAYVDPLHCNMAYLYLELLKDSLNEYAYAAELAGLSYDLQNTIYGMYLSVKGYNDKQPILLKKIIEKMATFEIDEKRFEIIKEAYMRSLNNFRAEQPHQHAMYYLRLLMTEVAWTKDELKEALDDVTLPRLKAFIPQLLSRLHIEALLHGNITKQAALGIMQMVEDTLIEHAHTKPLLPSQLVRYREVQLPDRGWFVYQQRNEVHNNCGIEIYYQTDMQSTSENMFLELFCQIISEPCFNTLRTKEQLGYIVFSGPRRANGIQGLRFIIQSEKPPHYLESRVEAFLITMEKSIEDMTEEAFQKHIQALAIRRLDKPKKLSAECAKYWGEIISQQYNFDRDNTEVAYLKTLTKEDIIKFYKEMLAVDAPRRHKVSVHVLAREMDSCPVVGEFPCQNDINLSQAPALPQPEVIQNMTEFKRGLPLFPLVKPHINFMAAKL
CSN deneddyl inh: inhibitors of human CSN-mediated cullin deneddylation; AID 651999; Q92905; 360,000 tested, 0.38% active; inhibition, % at 12.5 µM; Purified CSN, SCF-Nedd8-OG deneddylation, fluorescence polarization;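 active means pattern-corrected inhibition above about 35%, with an unprinted fluorescence ratio check between 0.5 and 1.5, limit read from the data, passing the limit was not always enough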;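 further: 0% = enzyme with substrate and 100% = substrate without enzyme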
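test system = HEK293T-derived human Csn5 enzyme | amount = 0.24 nM Csn5 enzyme, final concentration | medium = Tris/NaCl/DTT buffer, pH 7.5 | schedule = 90 min reaction at room temperature | signal = FP | evaluation = inhibition of Csn5 cleavage, % | compound dosing = single dose of 12.5 µM compound with 0.25% DMSO | probe or stimulus = 10 nM SCFSkp2-Nedd8OG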
Tb MetRS inh: blocks T. brucei methionyl-tRNA synthetase activity; AID 624268; 360,000 tested, 0.4% active; purified T. brucei MetRS, ATP depletion, Kinase-Glo luminescence; inhibition, % at 11.9 µM;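 active means inhibition above a per-plate cutoff of the control wells' mean inhibition plus 3 SD, cut at about 5.5% in these data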;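 further: 0% = DMSO wells median and 100% = median of wells with control inhibitor compound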
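Material: T. brucei methionyl-tRNA synthetase, purified; reagent: substrates ATP, L-methionine and bulk Escherichia coli tRNA; dosing: 11.9 µM single point; timing: 15 min plus 2 h at 25 °C; detection: luminescence of leftover ATP; evaluation: % inhibition; control set: DMSO-only wells as low control; replicates: singlicate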
TPT1 inhibitor: inhibitors of Candida albicans tRNA 2'-phosphotransferase TPT1. 300,000 tested, 0.81% active. inhibition, % at 5 µM. recombinant caTPT1, FP RNA substrate dephosphorylation. AID 1962;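 active means inhibition above the mean of all tested compounds plus 3 SD, set per screening campaign, cut at about 24% in these data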;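 further: plate controls were DMSO alone for no effect and ferristatin control at 100 nM for full effect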
IDE act: activators of human insulin-degrading enzyme in cells. P14735. HEK cells, FAbeta-B cleavage, fluorescence polarization; 0% vehicle, 100% cell-free pure enzyme wells. activation, % at 5.96 µM. 340,000 tested, 0.073% active;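 active means activation above the mean of all tested compounds plus 3 SD, set per screening campaign, cut at about 17% in these data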
* marks the source's active call; other numbers are inactive results; x = no result given. The list is not random: actives were taken first. Their share in the collection is about 1.7%.

SMILES	HNF4A DNA FP	IDE cell inh	CSN deneddyl inh	Tb MetRS inh	TPT1 inhibitor	IDE act
COc1ccc(Br)cc1C(=O)Nc1cccc(-c2nnc(-c3ccco3)o2)c1	49*	2	115*	0	0	-5
COC(=O)C1=C(C)N(Cc2ccccc2)C(=NCc2cccc(C(F)(F)F)c2)N[C@H]1c1cccc(C(F)(F)F)c1	3	5	-1	0	x	29*
CCCCCCc1cc2cc(C(=O)NCc3ccccc3)c(=N)oc2cc1O	81	4	54*	0	22	1
COc1ccc(N2CCN(C(=O)c3ccc4c(c3)NC(=O)C(CSCc3ccccc3F)N4)CC2)cc1 (stereo not given)	34	x	2	0	x	x
CC(C)(C)CNC(=O)c1cccc2c1C(=O)c1ccc(N3CCCC3)cc1S2(=O)=O	88	9	42*	0	x	-4
O=C(COC(=O)C1CC2C=CC1C2)NCc1ccco1 (stereo not given)	-11	1	35*	0	9	3
Cc1cccc(CN2C(=O)/C(=C\c3ccc(C(=O)NCCN4CCOCC4)cc3)Sc3ccccc32)c1	2	-3	0	0	3	0
N#Cc1c(NCCN)nc(NCc2ccccc2)c2c1CCN(Cc1ccccc1)C2	11	x	0	19*	x	0
COc1ccc(CCC(=O)Nc2ccc(S(=O)(=O)Nc3nccc(C)n3)cc2)cc1	2	4	6	0	5	0
NS(=O)(=O)c1cccc(NC(=O)CCSc2ccccc2Cl)c1	-1	6	-3	0	-1	3
S=C(NCCSCc1ccc(Cl)cc1Cl)Nc1ccccc1	-1	1	-4	70*	1	1
O=C(NC1CCCCC1)c1cccc2c1C(=O)c1ccc(N3CCCC3)cc1S2(=O)=O	74	14	26	0	x	-6
O=c1/c(=C/c2ccc(O)cc2)sc2nc3cc(Br)cnc3n12	x	1	x	x	3	x
O=[N+]([O-])c1cccc(/C=N/N2CCN(Cc3ccccc3)CC2)c1	-2	2	5	0	-4	-4
C=CCOC(=O)/C=C/C(=O)NC(N)=O	-4	4	0	-1	-2	0
CN(CC(=O)Nc1ccc(Cl)c(C(F)(F)F)c1)C(=O)c1ccc(N2CCOCC2)c([N+](=O)[O-])c1	-3	0	-2	0	-2	5
C#CCOCCOCCOCCNc1nc(N2CCN(C(=O)CCCCCCCCCCNC(=O)[C@H](CCCCN)n3cc(C[C@@H](C)CC)nn3)CC2)nc(N2CCN(C(=O)CCCCCCCCCCNC(=O)[C@H](CCCCN)n3cc(C[C@@H](C)CC)nn3)CC2)n1	187	-2	106*	0	-1	40*
N#C/C(=C\c1ccccc1)C(=O)NC(=O)Oc1ccccc1	3	0	0	0	-1	0
CN(/N=C/c1cc(Cl)cc(Cl)c1O)c1c(Cl)cccc1[N+](=O)[O-]	6	10	2	-1	-2	3
Cc1ccc(S(=O)(=O)N2CCN(C3CC(=O)N(CCc4ccccc4)C3=O)CC2)cc1C (stereo not given)	61*	4	0	-1	2	-2
C#CCOCCOCCOCCNc1nc(N2CCOCC2)nc(N2CCN(C(=O)CCCCCCCCCCNC(=O)Cn3cc(CCCCCN)nn3)CC2)n1	4	3	0	0	-1	1
O=Cc1ccc(-c2nc3ccccc3s2)o1	2	4	7	0	6	0
CNc1ccc2c3c(cccc13)C(=O)N(C)C2=O	-91	-32	-74	0	-63	59*
CCOC(=O)C(=CNc1ccc2c(c1)c1ccccc1n2CC)C(=O)OCC	36*	0	1	0	-1	5
O=c1oc2ccccc2cc1-c1nc(-c2cccs2)cs1	-71	3	-3	0	-52	-3
SMILES	HNF4A DNA FP	IDE cell inh	CSN deneddyl inh	Tb MetRS inh	TPT1 inhibitor	IDE act
CCOc1ccc(CCNC(=O)CCC(=O)N2CCOc3ccccc32)cc1OCC	2	0	-6	0	1	4
C=CCN(CC=C)S(=O)(=O)c1ccc(NC(=S)NC(=O)C2CC2)cc1	4	-2	0	-1	1	3
C/C=C\C=C/C(=O)Nc1cccc(C2=NOC3(C2)C[C@@H](C(N)=O)N(C(=O)/C=C/C=C\C)C3)c1 (stereo not given in full)	-41	9	64*	0	5	-3
COc1ccc(NC(=O)CCc2nnc3ccc(NCc4ccc5c(c4)OCO5)nn23)cc1	3	6	36*	1	-6	1
CCCNC(=O)c1cc(C2CCCCN2C(=O)CCCc2ccccc2)on1 (stereo not given)	1	x	1	0	x	x
CN(C)c1nc(NNC(=O)c2ccccc2)nc(N(C)C)n1	-2	x	1	-1	x	6
CCOc1ccc(C2C(C(=O)C3CC3)N3C=C(C#N)C=CC3C2(C#N)C#N)cc1 (stereo not given)	x	7	x	x	50*	x
Cc1ccc(NC(=O)/C(C#N)=C/c2ccc(C)s2)c(C)c1	63	0	70*	0	-4	-7
COc1ccc(-c2csc(COC(=O)C(C)(C)C)n2)cc1	22	3	105*	0	-1	3
COc1cc(-c2ccc3oc(-c4ccsc4)cc(=O)c3c2)cc(OC)c1OC	0	3	1	0	x	-8
O=C(c1ncc[nH]1)c1cccs1	3	3	0	0	-2	-3
C#CCOCCOCCOCCNc1nc(N2CCN(C(=O)CCCCCCCCCCNC(=O)[C@@H](CCSC)n3cc(CCO)nn3)CC2)nc(N2CCN(C(=O)CCCCCCCCCCNC(=O)[C@H]([C@@H](C)CC)n3cc(CCCCCN)nn3)CC2)n1	x	-7	x	x	0	x
COc1ccc(NC(=O)c2ccc(-c3ccccc3)cc2)cc1NS(=O)(=O)c1ccc(F)cc1	1	21*	-12	-1	0	-23
Cc1[nH]c2ccc(C(=O)N3CCN(c4ccccn4)CC3)cc2c1C	103*	0	-4	0	-2	3
Cc1ccc(OCC(=O)N(C)CC(=O)Nc2cccc(F)c2)cc1	-3	-4	4	0	1	2
O=S(=O)(NCc1ccccc1Cl)c1cccs1	2	5	-6	0	-5	5
O=C(CCCCC(=O)Nc1ccc(F)cc1)Nc1ccc(F)cc1	-3	4	-5	0	-3	-3
Cc1ccc2nc(C3CCCCC3)c(Cc3cccc(Cl)c3)n2c1	3	x	3	0	x	x
O=S(=O)(c1ccc(Br)s1)N1CCN(c2ccccc2)CC1	32*	0	-3	0	3	4
Cc1ccc(NC(=S)Nc2cccc3cnccc23)cc1C	6	3	37*	-2	2	-6
CC(C)CN(C(=O)CN1CCc2ccccc21)c1c(N)n(CC(C)C)c(=O)[nH]c1=O	32*	6	16	-1	4	-2
CN1/C(=C\C=N\NC(=O)c2ccc(O)cc2)C(C)(C)c2ccccc21	38*	7	33	-1	-13	2
